Published values pooled from the literature.
Compare with care: the assays were run in different laboratories.
Target: Dual specificity mitogen-activated protein kinase kinase 1 (MAP2K1, Homo sapiens, UniProt Q02750)

| Compound | effect on | mode | method | tested at | measurement | result |
| --- | --- | --- | --- | --- | --- | --- |
| C#Cc1n[nH]c2c(-c3cn([C@@H](C)c4ccccn4)c(=O)[nH]c3=O)cc(F)cc12 | enzyme activity | inhibitor | – | 0.1 µM | inhibition | 12% |
| Cc1nn(C)cc1-c1nc2c(N3CCN(Cc4ccc(Cl)cc4)CC3)c(Cl)cnc2[nH]1 | binding | – | competition with immobilised ligand | 1 µM | remaining binding | 100% |
| CC(C)(C)c1cc(C=C(C#N)C#N)cc(Br)c1O | enzyme activity | inhibitor | – | 0.5 µM | remaining activity | 90.8% |
| C#Cc1n[nH]c2c(-c3cn([C@@H](C)c4ccccc4)c(=O)[nH]c3=O)cc(F)cc12 | enzyme activity | inhibitor | – | 0.1 µM | inhibition | 6.6% |
| O=c1[nH]c2ccccc2n1C1CCN(Cc2ccc(-c3[nH]c4cc5ncnc5cc4nc3-c3ccccc3)cc2)CC1 | cell-free assay | – | – | 0.5 µM | remaining signal | 96.8% |
| Nc1ncc(-c2nc(N3CCOCC3)nc(N3CCOCC3)n2)c(C(F)F)n1 | binding | – | competition with immobilised ligand | 10 µM | remaining binding | 83% |
| N#CC1(c2ccccn2)CCN(Cc2cc(C(=O)O)c(=O)n3ccccc23)CC1 | cell-free assay | – | competition with immobilised ligand | 1 µM | remaining binding | 95% |
| Cn1cc(-c2cccc(N3CCc4c(sc5c4CC(C)(C)C5)C3=O)c2CO)cc(Nc2ccncn2)c1=O | enzyme activity | inhibitor | – | 1 µM | inhibition | 0% |
| Cn1cncc1[C@](O)(COc1ccc(C#N)cc1-c1ccc(OC(F)(F)F)cc1)c1ccc(C#N)cc1 | cell-free assay | – | competition with immobilised ligand | 1 µM | remaining binding | 100% |
| Cn1cc(-c2cc(F)cc(N3CCn4c(cc5c4CCCC5)C3=O)c2CO)cc(Nc2ccc(N3CCN(C4COC4)CC3)cn2)c1=O | enzyme activity | inhibitor | – | 0.1 µM | inhibition | 6% |
| COc1ncccc1-c1cnn2ccc(N3CCN(C(=O)OC(C)C)CC3)nc12 | binding | – | competition with immobilised ligand | 1 µM | remaining binding | 100% |
